≈ marks a conversion by molar mass, not a printed value.

The test system of test [1] is Mycobacterium tuberculosis. Nature of the test: Ratio of MIC for Mycobacterium tuberculosis H37Rv overexpressing ethR gene to MIC for wild-type Mycobacterium tuberculosis H37Rv expressing VV16 plasmid. The test is classed as functional. Summed up: (§1)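 Ratio of resazurin microtiter MICs in 7H9-ADC broth for H37Rv carrying pVVethR or pVVethA versus empty pVV16; ethA strain run at 32°C, ethR at 37°C.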

For test [2], the system named is Mycobacterium tuberculosis. The test can be described thus: Antimycobacterial activity against Mycobacterium tuberculosis MT1K ISO-R33 mutant expressing VV16 plasmid by colorimetric resazurin microtiter assay. The test is classed as functional. The gist of the method: (§2)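 Resazurin colorimetric microtiter MIC in 7H9-ADC broth with 2% DMSO at 37°C; strains carry empty pVV16 or pVVethA complementation vector; ISO tested up to 40 μg/ml, highest soluble level.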

Test [3] deals with Mycobacterium tuberculosis. The test can be described thus: microbe, parasite or virus in culture. The following applies: H37Rv ATCC 25618.
Test [4] has as its system Mycobacterium tuberculosis. The test can be described thus: Antimycobacterial activity against Mycobacterium tuberculosis MT1K ISO-R22 mutant overexpressing ethA gene by colorimetric resazurin microtiter assay. The test is classed as functional. The gist of the method: as §2
(The colour change of resazurin is a common sign of viable cells or microbes.)

Test [5] concerns Mycobacterium tuberculosis. The test can be described thus: Antimycobacterial activity against Mycobacterium tuberculosis H37Rv ATCC 25618 overexpressing ethR gene by colorimetric resazurin microtiter assay. The test is classed as functional. The gist of the method:
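Resazurin colorimetric microtiter MIC in 7H9-ADC broth at 37°C, for H37Rv carrying ethR on pVV vector; ISO tested up to 40 μg/ml, the solubility limit.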

Test [6] deals with Mycobacterium tuberculosis. The test can be described thus: Antimycobacterial activity against Mycobacterium tuberculosis MT1K ISO-R22 mutant expressing VV16 plasmid by colorimetric resazurin microtiter assay. The test is classed as functional. The gist of the method:
as §2

Test [7] has as its system Mycobacterium tuberculosis. The test can be described thus: Antimycobacterial activity against Mycobacterium tuberculosis MT1K ISO-R33 mutant overexpressing ethA gene by colorimetric resazurin microtiter assay. The test is classed as functional. The gist of the method: as §2
Test [8] has as its system Mycobacterium tuberculosis. The test can be described thus: Ratio of MIC for wild-type Mycobacterium tuberculosis H37Rv expressing VV16 plasmid to MIC for Mycobacterium tuberculosis H37Rv overexpressing ethA gene. The test is classed as functional. The gist of the method: as §1

As for `CC(C)CCOc1ccc(NC(=S)Nc2ccc(OCCC(C)C)cc2)cc1` [TIOCARLIDE], the figures for the “fold change (FC)” value in test [1] and in test [8] were 8 and 2, respectively. The MIC in test [2] was over 40 µg/mL; in test [3], 2.5 µg/mL (≈ 6.24 µM); in test [4] it was 5 µg/mL (≈ 12.5 µM); in test [5], over 40 µg/mL; in test [6], over 40 µg/mL; in test [7], 5 µg/mL (≈ 12.5 µM).

(Values after ChEMBL document CHEMBL1137655, “Isoxyl activation is required for bacteriostatic activity against Mycobacterium tuberculosis” (2007).)
